Compound activity as filed in PubChem.
APJ antagonist – blocks the human apelin receptor APJ | P35414 | CHO-K1 APJ beta-arrestin complementation, luminescence | inhibition, % at 20 µM | 0.32% of 330,000 active | AID 2521;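 active = inhibition above about 40% at 20 µM, limit read from the data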;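 note: cells challenged with 10 nM apelin-13 agonist together with compound; plate controls were apelin-13 plus DMSO wells for no effect and DMSO wells lacking apelin-13 for full effect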
Target sequence (P35414 whole entry, looked up): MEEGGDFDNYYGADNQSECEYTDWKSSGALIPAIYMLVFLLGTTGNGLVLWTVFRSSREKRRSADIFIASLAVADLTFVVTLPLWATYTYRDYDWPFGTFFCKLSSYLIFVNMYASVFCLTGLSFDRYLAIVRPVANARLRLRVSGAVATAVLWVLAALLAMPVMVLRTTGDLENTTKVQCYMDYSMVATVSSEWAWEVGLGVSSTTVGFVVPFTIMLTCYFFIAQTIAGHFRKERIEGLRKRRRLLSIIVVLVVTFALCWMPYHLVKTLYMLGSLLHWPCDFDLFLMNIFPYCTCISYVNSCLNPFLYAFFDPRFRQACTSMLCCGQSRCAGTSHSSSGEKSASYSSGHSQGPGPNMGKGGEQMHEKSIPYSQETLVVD
CCR6 antagonist – blocks CCL20-driven beta-arrestin recruitment at human CCR6. P51684. CHO-K1 CCR6 PathHunter beta-arrestin, luminescence, CCL20-stimulated. inhibition, % at 20 µM. 0.49% of 340,000 active;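 active = compounds whose inhibition of the agonist-driven luminescence signal at 20 µM reaches about 50%, limit read from the data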;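 note: cells stimulated with CCL20 at 14 nM final; plate controls were DMSO with CCL20 for no effect and DMSO without agonist for full effect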
CXCR6 inh – blocks human CXCR6 beta-arrestin recruitment; O00574; CHO-K1 PathHunter CXCR6 beta-arrestin, luminescence; inhibition, % at 20 µM; 0.36% of 360,000 active; in the data active = inhibition above about 34%, passing the limit was not always enough;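 note: antagonist mode with CXCL16 agonist at 10 nM final; 0% = 10 nM CXCL16 with DMSO and 100% = unstimulated wells without agonist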
Target sequence (O00574 whole entry, looked up): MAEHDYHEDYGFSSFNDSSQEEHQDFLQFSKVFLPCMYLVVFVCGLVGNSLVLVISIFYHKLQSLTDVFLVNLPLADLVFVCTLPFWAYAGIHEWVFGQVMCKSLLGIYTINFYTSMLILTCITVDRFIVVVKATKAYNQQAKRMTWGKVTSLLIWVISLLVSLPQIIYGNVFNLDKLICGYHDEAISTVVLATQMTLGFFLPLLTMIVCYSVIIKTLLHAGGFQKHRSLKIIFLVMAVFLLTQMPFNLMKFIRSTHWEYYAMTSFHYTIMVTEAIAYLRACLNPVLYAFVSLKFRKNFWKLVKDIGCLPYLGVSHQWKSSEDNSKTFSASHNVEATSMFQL
APJ ag – APJ receptor agonism; CHO-K1 APJ PathHunter beta-arrestin, luminescence; 0% DMSO wells, 100% apelin; AID 2520; P35414; activation, % at 20 µM; 0.11% of 330,000 active;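 active = activation more than six SD over the plate average, tested at 20 µM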;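 note: 0% = DMSO alone and 100% = apelin-13 at 10 nM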
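Assay system: engineered CHO-K1 APJ arrestin reporter cells; Amount: 1000 CHO-K1 reporter cells seeded per well; Dosing: one dose, 20 µM compound, 1% DMSO; Times: compound stimulation 90 min at 25 °C, detection 60 min; Measured by: luminescent beta-gal fragment complementation, chemiluminescent substrate; Read-out: APJ–arrestin association signal; Controls: DMSO vs Apelin-13 10 nM.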
EBI2 antag – EBI2 (human) antagonism | AID 651636 | inhibition, % at 5 µM | 0.81% of 360,000 active | EBI2 beta-arrestin recruitment, luminescence, 7a,25-OHC stimulated; in the data active = inhibition above about 38%;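 note: enzyme fragment complementation signal reports receptor beta-arrestin coupling in cells; 0% = agonist plus DMSO wells and 100% = wells without agonist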
EBI2 antag conf – confirmation of human EBI2 receptor antagonists | shares compounds with EBI2 antag | EBI2 beta-arrestin luminescence, 7a,25-OHC antagonism | inhibition, % at 5 µM | 29% of 2,400 active | AID 651997;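 active = inhibition of at least 50%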
EBI2 agonist – counter-screen for EBI2 antagonists: EBI2 agonist activity. shares compounds with EBI2 antag. EBI2-expressing cells, agonist mode, luminescence, 60 min; 0% vehicle, 100% 7α,25-dihydroxycholesterol control. 2,400 tested, under 10 active. activation, % at 5 µM;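 active = activation of at least 50%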
bGal counter – inhibits E. coli beta-galactosidase, counter-screen for EBI2 antagonists; shares compounds with EBI2 antag; purified beta-galactosidase, luminescent Galacton Star, 15 min; inhibition, % at 5 µM; 1% of 2,400 active;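 active = replicate-average signal at least 3 plate SD below neutral wells, shown as high inhibition, flagging enzyme-inhibiting false positives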;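 note: 0% = DMSO wells with enzyme and 100% = wells lacking enzyme; higher means stronger loss of beta-gal luminescence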
An asterisk follows results filed as active; x = not tested or not shown. Compounds with a hit are over-represented: about 1.5% of the library has one in this group of screens.

SMILES | APJ antagonist | CCR6 antagonist | CXCR6 inh | APJ ag | EBI2 antag | EBI2 antag conf | EBI2 agonist | bGal counter
CCCOc1ccc(Oc2nc(-c3ccncc3)nc3ccccc23)cc1 | -1.0 | 16.0 | 1.7 | -1.2 | 49.8* | -1.1 | -1.0 | -12.9
CC(C)c1ccc(NC(=S)Nc2cccc3ccccc23)cc1 | -142.3 | 16.0 | -8.0 | 24.1 | 43.5* | 4.5 | -1.0 | -4.9
CCOC(=O)N1CCN(C(=O)COc2ccc(Cl)c(C)c2)CC1 | 17.9 | 5.9 | 1.0 | -4.0 | 86.3* | 54.2* | 0.7 | 0.9
CCc1nc2ccc(C(=O)NCCN(C)C)cn2c1N(CC)CCOC | x | x | -4.3 | x | -11.5 | x | x | x
COc1ccc([C@H]2CC(=O)C=C(c3cccc(Br)c3)C2)cc1 | 8.1 | 19.4 | 1.7 | -3.1 | 41.0 | x | x | x
O=C1c2ccccc2[C@@H]2C[C@H](NC34CC5CC(CC(C5)C3)C4)[C@@H](O)CCN12 | x | 25.0 | 7.5 | x | -8.4 | x | x | x
COc1ccc(NC(=O)c2sc(=O)n(Cc3ccc4ccccc4c3)c2C)cc1OC | x | x | -4.4 | x | 8.2 | x | x | x
O=c1ccc2c([nH]1)CCCCCCCCCC2 | -19.1 | -1.6 | -2.7 | -1.1 | -1.4 | x | x | x
O=C(CSc1ccccc1)N1CCN(S(=O)(=O)c2ccccc2)CC1 | -0.2 | 14.4 | -9.1 | -0.8 | 28.3 | x | x | x
N#Cc1c(NC(=O)c2ccc(-c3ccccc3[N+](=O)[O-])o2)sc2c1CCCC2 | 21.7 | 37.1 | 30.9 | -1.4 | 14.0 | x | x | x
O=C(COC(=O)c1cc([N+](=O)[O-])ccc1N1CCOCC1)c1ccc(OC(F)F)cc1OC(F)F | 17.6 | 16.5 | 16.0 | -4.5 | 43.5* | 18.3 | 0.1 | 8.2
N#Cc1ccc(Cl)cc1NC(=O)COC(=O)c1cccc(S(=O)(=O)N2CCOCC2)c1 | -63.2 | 11.2 | -3.2 | -3.1 | 2.5 | x | x | x
Cc1ccc(NCCC(=O)c2ccc(Br)cc2)cc1 | 1.9 | 2.3 | 2.5 | -4.5 | 2.8 | x | x | x
Cc1ccc(C)c(S(=O)(=O)N2CCN(C(=O)CCCc3c[nH]c4ccccc34)CC2)c1 | -37.4 | 15.6 | 0.9 | 1.4 | 60.3* | 34.1 | 1.1 | 6.3
CCc1ccc2oc(C(=O)N3CCN(c4ccccc4OC)CC3)cc(=O)c2c1 | 4.0 | 14.8 | -4.6 | -4.6 | 91.0* | 84.0* | -1.2 | -14.4
Cc1cc(C(=O)COC(=O)C2CCN(C(=O)c3ccc(Cl)cc3)CC2)c(C)n1CC1CCCO1 (configuration not stated) | -13.5 | 6.8 | -0.5 | -1.0 | 72.7* | 50.6* | 0.9 | 0.1
O=C(Nc1nc(-c2ccc(Oc3ccccc3)cc2)cs1)C1=COCCO1 | 7.4 | 9.2 | -9.6 | -1.5 | 73.7* | 31.9 | -1.0 | 8.4
Cc1ccc(S(=O)(=O)NC(=O)C2(C)CCN2C(=O)Cc2ccc(Cl)cc2Cl)nc1 (configuration not stated) | x | x | -5.5 | x | -1.6 | x | x | x
COc1cc(/C=C/C(=O)NCC2CCCCC2)cc(OC)c1OC | -28.3 | 3.7 | 10.4 | 1.8 | 51.7* | 40.2 | -1.5 | -19.3
Cc1c(C(=O)N2CCNCC2)oc2ccccc12 | -10.1 | 3.5 | -0.1 | -0.6 | -2.1 | x | x | x
CCC(=O)c1ccc(OCC(O)CN2CCN(C(c3ccccc3)c3ccccc3)CC2)cc1 (configuration not stated) | 15.9 | 0.3 | 10.6 | -1.6 | 74.8* | 46.3 | 3.2 | 3.2
CC(=O)c1cccc(NC(=O)NC(C)c2ccc3c(c2)OCO3)c1 (configuration not stated) | -18.6 | -19.7 | 0.5 | -1.5 | 9.0 | x | x | x
CCOc1c(OC(C)=O)ccc(/C=C2\N=C(SCC)SC2=O)c1[N+](=O)[O-] | 12.1 | 38.9 | 20.2 | -4.2 | -3.6 | x | x | x
OC[C@@H]1CN(Cc2ccc(-c3ccccc3)cc2)C[C@H](n2cnc3c(NC4CC4)ncnc32)O1 | x | x | -4.0 | x | 65.3* | 64.7* | -1.6 | -11.2
Cc1ccc(Oc2ccc(Oc3ccc(C)cc3)nn2)cc1 | -12.9 | 7.1 | 6.4 | -2.5 | 91.9* | 89.3* | 2.8 | 4.1
SMILES | APJ antagonist | CCR6 antagonist | CXCR6 inh | APJ ag | EBI2 antag | EBI2 antag conf | EBI2 agonist | bGal counter
CC(C)(C)c1cnnn1-c1ccc(C=O)cc1 | 7.1 | -12.4 | -7.5 | -1.3 | -7.0 | x | x | x
CCN1CCN(C(=O)/C=C/c2ccc(C(C)C)cc2)CC1 | -8.4 | 8.3 | -1.4 | -5.4 | 92.7* | 86.6* | 0.3 | 2.6
Clc1ccc(Oc2ncnc3oc(-c4ccccc4)cc23)cc1 | 12.5 | 0.4 | 4.5 | -3.5 | 9.9 | x | x | x
COc1c(OC)c(O)c2c(=O)cc(-c3c(O)cccc3O)oc2c1OC | -29.1 | 3.5 | -11.8 | -4.1 | -14.6 | x | x | x
COc1ccc(Oc2nc(-c3ccncc3)nc3ccccc23)cc1 | -0.6 | 4.3 | 5.9 | 0.0 | 20.7 | x | x | x
COc1ccc(C2=CC(=O)CC(c3ccc(F)cc3)C2)cc1 (configuration not stated) | -1.2 | 13.7 | 4.1 | -7.4 | 39.5 | x | x | x
COc1cc(/C=N/NC(=O)c2cccc([N+](=O)[O-])c2)ccc1OCc1ccccc1 | -23.8 | 17.4 | 0.8 | 2.0 | 30.1 | x | x | x
COc1ccc(OCCNC(=O)c2cccc(Oc3ccc(C(F)(F)F)cc3[N+](=O)[O-])c2)cc1 | 7.3 | 19.1 | 3.5 | 0.3 | 42.8* | 16.6 | -1.6 | -13.9
CCc1ccc(C(C)NC(=O)/C=C/c2ccc(Br)cc2)cc1 (configuration not stated) | -32.9 | 5.6 | 3.8 | 1.0 | 61.4* | 27.0 | 0.0 | -14.0
O=C(c1cc2cc(Br)ccc2o1)N1CCN(c2ccccc2)CC1 | 10.0 | 7.7 | -6.6 | -3.4 | 53.2* | 37.2 | 1.2 | 7.7
CCCCCOc1ccc(/C=c2\sc3nc(=O)c(-c4ccccc4)nn3c2=O)cc1OC | -9.8 | -2.6 | -4.9 | -0.3 | 22.7 | x | x | x
O=C(O)Cn1c(=O)n(Cc2ccccc2)c2ccccc21 | 9.8 | 4.4 | 2.7 | -2.6 | -3.0 | x | x | x
CC(=O)c1ccc(OCC(=O)N2CCN(S(=O)(=O)c3ccc(C)cc3C)CC2)cc1 | -7.4 | -15.9 | -3.5 | -1.0 | 65.2* | 28.6 | -0.2 | 9.3
CCOC(=O)c1c(NC(=O)CN2C(=O)c3ccccc3C2=O)sc(Cc2ccc3c(c2)OCO3)c1C | 19.1 | 9.3 | 5.8 | -3.2 | 65.0* | 39.4 | -0.3 | -15.8
C(=N\Nc1cc(N2CCCCC2)ncn1)/c1ccco1 | 16.5 | 11.6 | 7.1 | -1.0 | 18.4 | x | x | x
COc1cccc(OC)c1NC(=O)Cn1nc(C)c2ccccc2c1=O | -12.9 | 12.0 | -8.5 | 2.8 | -0.1 | x | x | x
COc1cc(CNc2ncnc3c2ncn3[C@H]2CN(Cc3cccc(C(F)(F)F)c3)C[C@@H](CO)O2)cc(OC)c1OC | x | x | 3.7 | x | 5.2 | x | x | x
CN(CCOc1ccccc1)C(=O)C1CCC(=O)N(CCc2ccc(Cl)cc2)C1 (configuration not stated) | -10.6 | 13.6 | 0.7 | 0.4 | 53.9* | 38.6 | 1.2 | -2.2
CNc1ccc(-c2ccccc2OC)cn1 | x | x | -3.5 | x | -2.7 | x | x | x
